Data as given in paper PMC10975593 (ACS Omega, 2024).

Experiments:
[1] = test system: SK-MEL-5; assay: NCI 60-cell line screen; type: cell-based, human
Method in brief: (§1)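 Test compounds were submitted to the National Cancer Institute and run under NCI's standard 60-cell-line protocols. Read-outs were taken from percent-growth versus log-concentration curves.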

[2] = test system: SW-620; assay: NCI 60-cell line screen; type: cell-based, human
Method in brief: as §1

[3] = test system: SK-OV-3; assay: NCI 60-cell line screen; type: cell-based, human
Method in brief: as §1

[4] = test system: OVCAR-8; assay: NCI 60-cell line screen; type: cell-based, human
Method in brief: as §1

[5] = test system: NCI 60 cell line panel; assay: NCI 60-cell line inhibition, range over panel; type: cell-based; settings: Homo sapiens
[6] = test system: NCI-H522; assay: NCI 60-cell line screen; type: cell-based, human
[7] = test system: MCF-7; assay: NCI 60-cell line screen; type: cell-based, human
[8] = test system: HT29; assay: NCI 60-cell line screen; type: cell-based, human
[9] = test system: Staphylococcus aureus; assay: Disc diffusion antimicrobial test; type: cell-based; settings: Staphylococcus aureus, 24 h, read-out: zone of inhibition (diameter of inhibition)
Method in brief: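 Disc diffusion on nutrient agar, test compound at 100 μg/mL with DMSO as solvent. Plates incubated at 37 °C for 24 h after inoculation, then zone of inhibition measured and compared with standards. Controls were DMSO, amoxicillin, ciprofloxacin and tetracycline.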

[10] = test system: PC-3; assay: NCI 60-cell line screen; type: cell-based, human
Method in brief: as §1

[11] = test system: UACC-62; assay: NCI 60-cell line screen; type: cell-based, human
Method in brief: as §1

[12] = test system: A549/ATCC; assay: NCI 60-cell line screen; type: cell-based, human
[13] = test system: MDA-MB-231/ATCC; assay: NCI 60-cell line screen; type: cell-based, human
[14] = test system: 786-0; assay: NCI 60-cell line screen; type: cell-based, human
[15] = test system: T-47D; assay: NCI 60-cell line screen; type: cell-based, human
Method in brief: as §1

[16] = test system: CCRF-CEM; assay: NCI 60-cell line screen; type: cell-based, human
[17] = test system: IGROV1; assay: NCI 60-cell line screen; type: cell-based, human
[18] = test system: SF-295; assay: NCI 60-cell line screen; type: cell-based, human
Method in brief: as §1

[19] = test system: MDA-MB-435; assay: NCI 60-cell line screen; type: cell-based, human
[20] = test system: HS 578T; assay: NCI 60-cell line screen; type: cell-based, human
[21] = test system: SF-539; assay: NCI 60-cell line screen; type: cell-based, human
Method in brief: as §1

[22] = test system: NCI/ADR-RES; assay: NCI 60-cell line screen; type: cell-based, human
[23] = test system: COLO 205; assay: NCI 60-cell line screen; type: cell-based, human
[24] = test system: Fibro cell line; assay: % inhibition on normal cell line; type: cell-based
[25] = test system: HCC-2998; assay: NCI 60-cell line screen; type: cell-based, human
[26] = test system: CAKI-1; assay: NCI 60-cell line screen; type: cell-based, human

O=C(CNc1ccc([N+](=O)[O-])cc1)Nc1nc2ccccc2s1 [OMS5, N-(1,3-benzothiazol-2-yl)-2-(4-nitroanilino)acetamide]
GI50 ([1]; Homo sapiens, SK-MEL-5): 1600 nM | IC50 ([1]; Homo sapiens, SK-MEL-5): 2900 nM | CC50 ([1]; Homo sapiens, SK-MEL-5, read-out: LC50): 5.5 µM | TGI ([1]; SK-MEL-5, melanoma): 3 µM | GI50 ([2]; Homo sapiens, SW-620): 500 nM | IC50 ([2]; Homo sapiens, SW-620): 700 nM | CC50 ([2]; Homo sapiens, SW-620, read-out: LC50): 43.7 µM | TGI ([2]; SW-620, colon cancer): 7.2 µM | GI50 ([3]; Homo sapiens, SK-OV-3): 1300 nM | IC50 ([3]; Homo sapiens, SK-OV-3): 5.2 µM | CC50 ([3]; Homo sapiens, SK-OV-3, read-out: LC50): > 100 µM | TGI ([3]; SK-OV-3, ovarian cancer): 6.8 µM | GI50 ([4]; Homo sapiens, OVCAR-8): 600 nM | IC50 ([4]; Homo sapiens, OVCAR-8): 900 nM | CC50 ([4]; Homo sapiens, OVCAR-8, read-out: LC50): > 100 µM | TGI ([4]; OVCAR-8, ovarian cancer): 22 µM | GI50 ([5]; read-out: GI50, range over cell lines): 360 to 2300 nM | IC50 ([5]; read-out: IC50, range over cell lines): 0.44 to 12 µM | GI50 ([6]; Homo sapiens, NCI-H522): 700 nM | IC50 ([6]; Homo sapiens, NCI-H522): 2100 nM | CC50 ([6]; Homo sapiens, NCI-H522, read-out: LC50): 6.3 µM | TGI ([6]; NCI-H522, non-small cell lung cancer): 2.3 µM | GI50 ([7]; Homo sapiens, MCF7): 400 nM | IC50 ([7]; Homo sapiens, MCF7): 500 nM | CC50 ([7]; Homo sapiens, MCF7, read-out: LC50): 74.1 µM | TGI ([7]; MCF-7, breast cancer): 10 µM | TGI ([8]; HT29, colon cancer): 2.1 µM | GI50 ([8]; Homo sapiens, HT-29): 500 nM | IC50 ([8]; Homo sapiens, HT-29): 700 nM | CC50 ([8]; Homo sapiens, HT-29, read-out: LC50): 8.1 µM | zone of inhibition at 100 µg/mL [9]: 0 mm | GI50 ([10]; Homo sapiens, PC-3): 1600 nM | IC50 ([10]; Homo sapiens, PC-3): 2800 nM | CC50 ([10]; Homo sapiens, PC-3, read-out: LC50): > 100 µM | TGI ([10]; PC-3, prostate cancer): 45 µM | GI50 ([11]; Homo sapiens, UACC-62): 1100 nM | IC50 ([11]; Homo sapiens, UACC-62): 2000 nM | CC50 ([11]; Homo sapiens, UACC-62, read-out: LC50): 5.5 µM | TGI ([11]; UACC-62, melanoma): 2.5 µM | TGI ([12]; A549/ATCC, non-small cell lung cancer): 28 µM | GI50 ([12]; Homo sapiens, A549): 800 nM | IC50 ([12]; Homo sapiens, A549): 1500 nM | CC50 ([12]; Homo sapiens, A549, read-out: LC50): > 100 µM | GI50 ([13]; Homo sapiens, MDA-MB-231): 1000 nM | IC50 ([13]; Homo sapiens, MDA-MB-231): 2300 nM | CC50 ([13]; Homo sapiens, MDA-MB-231, read-out: LC50): 8.3 µM | TGI ([13]; MDA-MB-231/ATCC, breast cancer): 2.9 µM | TGI ([14]; 786-0, renal cancer): 12 µM | GI50 ([14]; Homo sapiens, 786-0): 500 nM | IC50 ([14]; Homo sapiens, 786-0): 900 nM | CC50 ([14]; Homo sapiens, 786-0, read-out: LC50): 43.7 µM | GI50 ([15]; Homo sapiens, T47D): 1000 nM | IC50 ([15]; Homo sapiens, T47D): 4.6 µM | CC50 ([15]; Homo sapiens, T47D, read-out: LC50): 74.1 µM | TGI ([15]; T-47D, breast cancer): 4.6 µM | GI50 ([16]; Homo sapiens): 900 nM | IC50 ([16]; Homo sapiens): 2300 nM | CC50 ([16]; Homo sapiens, read-out: LC50): > 100 µM | TGI ([16]; leukemia): 50 µM | GI50 ([17]; Homo sapiens, IGROV-1): 800 nM | IC50 ([17]; Homo sapiens, IGROV-1): 1800 nM | CC50 ([17]; Homo sapiens, IGROV-1, read-out: LC50): > 100 µM | TGI ([17]; IGROV1, ovarian cancer): 12 µM | GI50 ([18]; Homo sapiens, SF-295): 700 nM | IC50 ([18]; Homo sapiens, SF-295): 1400 nM | CC50 ([18]; Homo sapiens, SF-295, read-out: LC50): 24 µM | TGI ([18]; SF-295, CNS cancer): 4.4 µM | GI50 ([19]; Homo sapiens, MDA-MB-435): 700 nM | IC50 ([19]; Homo sapiens, MDA-MB-435): 1300 nM | CC50 ([19]; Homo sapiens, MDA-MB-435, read-out: LC50): 4.8 µM | TGI ([19]; MDA-MB-435, melanoma): 2 µM | TGI ([20]; HS 578T, breast cancer): 5.6 µM | GI50 ([20]; Homo sapiens, Hs-578T): 1600 nM | IC50 ([20]; Homo sapiens, Hs-578T): 5.9 µM | CC50 ([20]; Homo sapiens, Hs-578T, read-out: LC50): 93.3 µM | GI50 ([21]; Homo sapiens, SF-539): 500 nM | IC50 ([21]; Homo sapiens, SF-539): 1400 nM | CC50 ([21]; Homo sapiens, SF-539, read-out: LC50): 6.5 µM | TGI ([21]; SF-539, CNS cancer): 2.1 µM | GI50 ([22]; Homo sapiens): 600 nM | IC50 ([22]; Homo sapiens): 1300 nM | CC50 ([22]; Homo sapiens, read-out: LC50): 53.7 µM | TGI ([22]; ovarian cancer): 4.6 µM | TGI ([23]; COLO 205, colon cancer): 1.5 µM | GI50 ([23]; Homo sapiens, COLO 205): 400 nM | IC50 ([23]; Homo sapiens, COLO 205): 700 nM | CC50 ([23]; Homo sapiens, COLO 205, read-out: LC50): 4.7 µM | inhibition at 10 µM ([24]; read-out: %inhibition at 10 μM): 57.9% | inhibition at 100 µM ([24]; read-out: %inhibition at 100 μM): 67.1% | TGI ([25]; HCC-2998, colon cancer): 2.2 µM | GI50 ([25]; Homo sapiens, HCC 2998): 900 nM | IC50 ([25]; Homo sapiens, HCC 2998): 1600 nM | CC50 ([25]; Homo sapiens, HCC 2998, read-out: LC50): 5.3 µM | TGI ([26]; CAKI-1, renal cancer): 9.5 µM | GI50 ([26]; Homo sapiens, CAKI-1): 400 nM | IC50 ([26]; Homo sapiens, CAKI-1): 900 nM | CC50 ([26]; Homo sapiens, CAKI-1, read-out: LC50): 32.4 µM
